How the values were obtained:
[1] = Antiproliferative activity against mouse BAF3 cells; format: cell-based
[2] = biological target: Mast/stem cell growth factor receptor Kit (Homo sapiens) (UniProt P10721); experiment: Inhibition of Tel-fused cKIT (unknown origin) transfected in mouse BAF3 cells assessed as decrease in cell proliferation after 72 hrs by celltiter-glo/CCK8 assay; format: cell-based
Summary of the method: (§1)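 Cells were seeded at 1 to 3 × 10⁴ cells/mL with serial compound concentrations and incubated 72 h at 37 °C, 5% CO₂. Viability was read by CellTiter-Glo luminescence or CCK-8 absorbance (450/655 nm). GI50 values are from triplicate testing. GIST-T1 and CHO were grown in DMEM/10% FBS; GIST-882, GIST-48B and MV4-11 in IMDM/10% FBS; other lines in RPMI 1640/10% FBS.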

K562 = experiment: Antiproliferative activity against BCR-ABL dependent human K562 cells assessed as reduction in cell viability after 72 hrs by celltiter-glo/CCK8 assay; format: functional; conditions: K562, 72 h; summary of the method: as §1
[3] = tested on: Mast/stem cell growth factor receptor Kit (Homo sapiens), P10721 [V559D]; experiment: Inhibition of Tel-fused cKIT V559D mutant (unknown origin) transfected in mouse BAF3 cells assessed as decrease in cell proliferation after 72 hrs by celltiter-glo/CCK8 assay; format: cell-based
Summary of the method: (§2)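 Stable BaF3 lines made by retroviral transduction with mutagenized TEL-KIT MSCV vectors, puromycin selection 48 h, then gradual IL-3 withdrawal until IL-3-independent; grown in RPMI 1640 with 10% FBS. Cells at 1 to 3 × 10⁴ cells/mL exposed to a concentration series for 72 h; viability read by CellTiter-Glo luminescence or CCK-8 absorbance (450/655 nm); GI50 from triplicate testing.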

[4] = tested on: Mast/stem cell growth factor receptor Kit (Homo sapiens), P10721 [V559D,V654A]; experiment: Inhibition of Tel-fused cKIT V559D/V654A double mutant (unknown origin) transfected in mouse BAF3 cells assessed as decrease in cell proliferation after 72 hrs by celltiter-glo/CCK8 assay; format: cell-based; summary of the method: as §2
[5] = tested on: Mast/stem cell growth factor receptor Kit (Homo sapiens), P10721 [N822K]; experiment: Inhibition of Tel-fused cKIT N822K mutant (unknown origin) transfected in mouse BAF3 cells assessed as decrease in cell proliferation after 72 hrs by celltiter-glo/CCK8 assay; format: cell-based
[6] = tested on: Mast/stem cell growth factor receptor Kit (Homo sapiens), P10721 [V654A]; experiment: Inhibition of Tel-fused cKIT V654A mutant (unknown origin) transfected in mouse BAF3 cells assessed as decrease in cell proliferation after 72 hrs by celltiter-glo/CCK8 assay; format: cell-based; summary of the method: as §2
[7] = biological target: Mast/stem cell growth factor receptor Kit (Homo sapiens) (UniProt P10721); experiment: Inhibition of Tel-fused cKIT L567P mutant (unknown origin) transfected in mouse BAF3 cells assessed as decrease in cell proliferation after 72 hrs by celltiter-glo/CCK8 assay; format: cell-based
[8] = tested on: Mast/stem cell growth factor receptor Kit (Homo sapiens), P10721 [V559D,T670I]; experiment: Inhibition of Tel-fused cKIT T670I/V559D double mutant (unknown origin) transfected in mouse BAF3 cells assessed as decrease in cell proliferation after 72 hrs by celltiter-glo/CCK8 assay; format: cell-based; summary of the method: as §2
[9] = Antiproliferative activity against cKIT dependent human GISTT1 cells assessed as reduction in cell viability after 72 hrs by celltiter-glo/CCK8 assay; format: functional; conditions: GISTT1, 72 h; summary of the method: as §1
MV4-11 = experiment: Antiproliferative activity against FLT3-ITD dependent human MV4-11 cells assessed as reduction in cell viability after 72 hrs by celltiter-glo/CCK8 assay; format: functional; conditions: MV4-11, 72 h; summary of the method: as §1
[10] = Antiproliferative activity against cKIT dependent human GIST882 cells assessed as reduction in cell viability after 72 hrs by celltiter-glo/CCK8 assay; format: functional; conditions: GIST882, 72 h; summary of the method: as §1
[11] = Antiproliferative activity against human GIST48B cells assessed as reduction in cell viability after 72 hrs by celltiter-glo/CCK8 assay; format: functional; summary of the method: as §1
[12] = Antiproliferative activity against human U937 cells assessed as reduction in cell viability after 72 hrs by celltiter-glo/CCK8 assay; format: functional; conditions: U-937, 72 h; summary of the method: as §1
[13] = Antiproliferative activity against FLT3-ITD dependent human MOLM14 cells assessed as reduction in cell viability after 72 hrs by celltiter-glo/CCK8 assay; format: functional; conditions: MOLM-14, 72 h; summary of the method: as §1
[14] = Antiproliferative activity against human HL60 cells assessed as reduction in cell viability after 72 hrs by celltiter-glo/CCK8 assay; format: functional; conditions: HL-60, 72 h; summary of the method: as §1
[15] = Antiproliferative activity against human Rec1 cells assessed as reduction in cell viability after 72 hrs by celltiter-glo/CCK8 assay; format: functional; conditions: Rec1, 72 h; summary of the method: as §1
[16] = Antiproliferative activity against CHL cells assessed as reduction in cell viability after 72 hrs by celltiter-glo/CCK8 assay; format: cell-based, Cricetulus griseus; conditions: chinese hamster; summary of the method: as §1
[17] = Antiproliferative activity against CHO cells assessed as reduction in cell viability after 72 hrs by celltiter-glo/CCK8 assay; format: cell-based, Cricetulus griseus; conditions: chinese hamster; summary of the method: as §1

Sequence of Mast/stem cell growth factor receptor Kit (Homo sapiens) (P10721 whole entry, the tested form may be a part): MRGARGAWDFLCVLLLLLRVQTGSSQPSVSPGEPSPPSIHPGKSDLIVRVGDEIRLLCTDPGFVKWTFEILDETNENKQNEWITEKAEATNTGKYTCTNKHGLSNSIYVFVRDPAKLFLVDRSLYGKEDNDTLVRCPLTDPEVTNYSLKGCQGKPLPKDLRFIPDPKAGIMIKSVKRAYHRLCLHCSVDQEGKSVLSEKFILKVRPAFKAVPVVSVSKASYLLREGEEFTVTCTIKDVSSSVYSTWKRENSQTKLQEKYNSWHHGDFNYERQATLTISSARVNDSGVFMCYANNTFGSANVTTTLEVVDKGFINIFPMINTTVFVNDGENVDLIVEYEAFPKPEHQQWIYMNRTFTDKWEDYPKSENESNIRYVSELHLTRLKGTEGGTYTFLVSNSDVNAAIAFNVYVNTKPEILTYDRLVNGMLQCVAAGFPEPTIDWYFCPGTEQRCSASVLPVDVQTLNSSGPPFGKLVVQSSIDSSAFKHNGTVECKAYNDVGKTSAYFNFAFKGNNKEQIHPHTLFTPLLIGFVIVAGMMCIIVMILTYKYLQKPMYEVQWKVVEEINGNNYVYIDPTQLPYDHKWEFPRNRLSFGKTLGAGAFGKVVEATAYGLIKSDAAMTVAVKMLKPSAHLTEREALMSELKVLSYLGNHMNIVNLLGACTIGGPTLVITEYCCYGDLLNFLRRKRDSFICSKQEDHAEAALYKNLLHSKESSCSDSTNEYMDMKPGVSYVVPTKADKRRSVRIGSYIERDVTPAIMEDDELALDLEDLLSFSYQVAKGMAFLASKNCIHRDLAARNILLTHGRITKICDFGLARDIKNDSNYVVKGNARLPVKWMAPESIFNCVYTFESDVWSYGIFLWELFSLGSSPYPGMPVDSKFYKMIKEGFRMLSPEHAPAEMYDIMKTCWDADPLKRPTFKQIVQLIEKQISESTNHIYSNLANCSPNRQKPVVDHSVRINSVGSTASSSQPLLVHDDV
Sequence of Mast/stem cell growth factor receptor Kit (Homo sapiens), P10721 [V559D,T670I] (P10721 whole entry V559D/T670I, the tested form may be a part): as the sequence (P10721 whole entry, the tested form may be a part) above, with V559D, T670I counted along it
Sequence of Mast/stem cell growth factor receptor Kit (Homo sapiens), P10721 [V559D] (P10721 whole entry V559D, the tested form may be a part): as the sequence (P10721 whole entry, the tested form may be a part) above, with V559D counted along it
Sequence of Mast/stem cell growth factor receptor Kit (Homo sapiens), P10721 [V654A] (P10721 whole entry V654A, the tested form may be a part): as the sequence (P10721 whole entry, the tested form may be a part) above, with V654A counted along it
Sequence of Mast/stem cell growth factor receptor Kit (Homo sapiens), P10721 [N822K] (P10721 whole entry N822K, the tested form may be a part): as the sequence (P10721 whole entry, the tested form may be a part) above, with N822K counted along it
Sequence of Mast/stem cell growth factor receptor Kit (Homo sapiens), P10721 [V559D,V654A] (P10721 whole entry V559D/V654A, the tested form may be a part): as the sequence (P10721 whole entry, the tested form may be a part) above, with V559D, V654A counted along it

Structure (SMILES) | GI50 [2] [µM] | GI50 (K562) [µM] | GI50 [1] [µM] | further results
COc1cccc(C(=O)Nc2ccc(C)c(OC3CCN(C(=O)c4cccnc4)CC3)c2)c1 | 1.48 | > 10 | > 10 | –
Cc1ccc(NC(=O)c2cccc(C(F)(F)F)c2)cc1OCCNC(=O)c1ccno1 | 9.97 | > 10 | > 10 | –
O=C(Nc1cccc(OC2CCCN(C(=O)c3cccnc3)C2)c1)c1cccc(C(F)(F)F)c1 (stereo not drawn) | 8.07 | > 10 | 8.07 | –
Cc1ccc(NC(=O)c2ccc(C)c(C(F)(F)F)c2)cc1OC1CCN(C(=O)c2cncs2)CC1 | 0.1 | 5.24 | > 10 | –
O=C(Nc1ccc(Cl)c(OC2CCN(C(=O)c3cccnc3)CC2)c1)c1cccc(C(F)(F)F)c1 | 0.96 | 2.8 | > 10 | –
Cc1ccc(NC(=O)c2ccc(CN3CCN(C)CC3)cc2)cc1Nc1nccc(-c2cccnc2)n1 [IMATINIB] | 0.4 | 0.12 | > 10 | GI50 [3]: 0.039 µM; GI50 [4]: 3 µM; GI50 [5]: 1.29 µM; GI50 [6]: 2.49 µM; GI50 [7]: 0.1 µM; GI50 [8]: 6.67 µM; GI50 [9]: 0.008 µM; GI50 (MV4-11): > 10 µM; GI50 [10]: 0.014 µM; GI50 [11]: > 10 µM; GI50 [12]: > 10 µM; GI50 [13]: > 10 µM; GI50 [14]: > 10 µM; GI50 [15]: > 10 µM; GI50 at 72 h [16]: > 10 µM; GI50 at 72 h [17]: > 10 µM
Cc1ccc(NC(=O)c2ccc3c(c2)OCO3)cc1OC1CCN(C(=O)c2cccnc2)CC1 | 4.8 | > 10 | > 10 | –
Cc1ccc(NC(=O)c2cccc(C(F)(F)F)c2)cc1OCCNC(=O)c1cccnc1 | 7.94 | > 10 | > 10 | –

Now from value to molecule, other results behind:

GI50 [2] [µM] | GI50 (K562) [µM] | Structure (SMILES) | GI50 [1] [µM] | further results
0.15 | 1.95 | Cc1ccc(NC(=O)c2cc(Cl)cc(C(F)(F)F)c2)cc1OC1CCN(C(=O)c2ccno2)CC1 | > 10 | –
0.11 | 2.94 | Cc1ccc(NC(=O)c2cccc(C(F)(F)F)c2)cc1OC1CCN(C(=O)c2cccnc2)CC1 | > 10 | –
0.15 | 4.56 | Cc1ccc(NC(=O)c2cc(F)cc(C(F)(F)F)c2)cc1OC1CCN(C(=O)c2cccnc2)CC1 | > 10 | –
0.33 | > 10 | Cc1ccc(NC(=O)c2cccc(C(F)(F)F)c2)cc1OC1CCN(C(=O)c2ccccn2)CC1 | > 10 | –
0.22 | 0.16 | Cc1ccc(NC(=O)c2cccc(C(F)(F)F)c2)cc1OC1CCN(C(=O)c2ccno2)CC1 | > 10 | –
0.16 | 3.66 | Cc1ccc(NC(=O)c2cc(Cl)cc(C(F)(F)F)c2)cc1OC1CCN(C(=O)c2cccnc2)CC1 | > 10 | –
